Many of the other results were omitted from the sample, so hits are more common in it than they were.
TLR9-MyD88 block = TLR9-MyD88 interaction inhibition; inhibition, % at 4.98 µM; CHO BLA complementation TLR9-MyD88, CCF4 FRET ratio; actives 0.21% (n = 340,000); Q9NR96+Q99836; AID 504734;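 active means inhibition above the mean over all tested compounds plus 3 SD, cut at about 21% in these data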
Target sequence (Q99836 whole entry, looked up): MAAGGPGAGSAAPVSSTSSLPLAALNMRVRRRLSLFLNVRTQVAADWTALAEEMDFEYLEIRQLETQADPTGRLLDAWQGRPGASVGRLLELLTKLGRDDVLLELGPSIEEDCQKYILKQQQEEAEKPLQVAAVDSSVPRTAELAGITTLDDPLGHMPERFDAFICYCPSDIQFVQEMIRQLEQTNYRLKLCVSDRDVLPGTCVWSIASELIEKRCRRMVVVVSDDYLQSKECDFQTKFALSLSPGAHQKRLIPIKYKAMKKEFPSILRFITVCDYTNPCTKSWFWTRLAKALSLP
Target sequence (Q9NR96 whole entry, looked up): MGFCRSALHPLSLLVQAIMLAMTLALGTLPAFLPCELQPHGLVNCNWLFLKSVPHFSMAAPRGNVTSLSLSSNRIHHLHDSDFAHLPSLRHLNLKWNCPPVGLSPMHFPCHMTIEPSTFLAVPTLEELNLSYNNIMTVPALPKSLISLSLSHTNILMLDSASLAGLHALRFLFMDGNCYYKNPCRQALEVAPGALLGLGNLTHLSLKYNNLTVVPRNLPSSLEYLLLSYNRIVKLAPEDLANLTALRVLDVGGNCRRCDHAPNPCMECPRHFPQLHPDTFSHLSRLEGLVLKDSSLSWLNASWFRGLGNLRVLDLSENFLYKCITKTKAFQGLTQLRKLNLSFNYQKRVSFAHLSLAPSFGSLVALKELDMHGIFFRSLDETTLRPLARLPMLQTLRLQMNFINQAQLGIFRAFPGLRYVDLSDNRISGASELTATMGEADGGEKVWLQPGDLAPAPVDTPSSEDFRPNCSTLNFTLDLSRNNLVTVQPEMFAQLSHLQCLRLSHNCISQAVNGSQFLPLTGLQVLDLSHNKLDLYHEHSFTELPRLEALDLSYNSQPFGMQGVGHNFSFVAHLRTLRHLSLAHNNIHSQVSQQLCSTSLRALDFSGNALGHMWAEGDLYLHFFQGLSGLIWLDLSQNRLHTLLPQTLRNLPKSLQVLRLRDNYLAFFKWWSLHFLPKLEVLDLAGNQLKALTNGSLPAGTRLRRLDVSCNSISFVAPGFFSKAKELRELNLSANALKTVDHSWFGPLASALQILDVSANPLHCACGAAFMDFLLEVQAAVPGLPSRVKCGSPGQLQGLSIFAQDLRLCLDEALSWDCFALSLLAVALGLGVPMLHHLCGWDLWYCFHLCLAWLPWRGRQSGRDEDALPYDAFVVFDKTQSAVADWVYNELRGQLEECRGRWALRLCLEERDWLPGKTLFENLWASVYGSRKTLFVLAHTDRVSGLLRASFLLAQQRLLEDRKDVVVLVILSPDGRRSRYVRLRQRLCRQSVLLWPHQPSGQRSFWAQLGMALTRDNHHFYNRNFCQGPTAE
UPR XBP1 act = adaptive UPR (XBP1) activation; CHO-XBP1 luciferase reporter, IRE1-XBP1 UPR activation, luminescence; percent of tunicamycin response, DMSO as zero; actives 0.33% (n = 330,000); activation, % at 20 µM;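 active means versus positive control, 20 µM dose yields 30% or more activation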
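Material: IRE1-XBP1 luciferase reporter CHO line / Quantity: one thousand reporter cells per well / Buffer or medium: F12 with 10% serum / Compound: 20 µM single concentration, DMSO 1% / Times: 6 h treatment, 37 °C / Detection: Steady-Glo luciferase glow luminescence, 10 min after reagent addition / Benchmarks: tunicamycin high, DMSO low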
CHOP UPR activ = activators of apoptotic arm of unfolded protein response (CHOP) | CHO-CHOP luciferase reporter, UPR activation, luminescence; percent of tunicamycin response over DMSO baseline | activation, % at 10 µM | actives 0.34% (n = 330,000) | AID 449763;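 active means at 10 µM dose, activation of 40% or more, normalized to positive control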
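measured by = luciferase luminescence | assay system = CHO-CHOP cells, stable luciferase reporter of PERK-eIF2a-CHOP signalling | amount = 500 reporter cells seeded per well | timing = 6 h compound exposure at 37 °C after overnight seeding | controls = positive tunicamycin 10 µg/mL, negative DMSO alone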
CHOP inhibitor = CHOP inhibition in unfolded protein response; CHO-K1 CHOP-promoter luciferase, tunicamycin-induced, 15-18 h; inhibition, % at 10 µM; actives 3.8% (n = 220,000); AID 2732;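 active means compounds that reduced the stress-induced luciferase reporter signal by more than about 70% of percent inhibition, limit read from the data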
TLR4 MyD88 comp = TLR4-MyD88 interaction inhibition in cells. inhibition, % at 8.4 µM. AID 861. HeLa CL3-4 TLR4/MyD88 BLA complementation, FRET ratio. actives 0.18% (n = 200,000); in the data active means inhibition above about 25%
NOD2-RIPK2 inh = NOD2-RIPK2 protein interaction inhibition | O43353 | CHO BLA complementation NOD2-RIPK2, CCF4 ratio | inhibition, % at 4.98 µM | actives 0.38% (n = 360,000); in the data active means inhibition above about 21%
CHOP confirm = confirmation of CHOP induction inhibitors | shares compounds with CHOP inhibitor | CHO-CHOP promoter luciferase reporter, tunicamycin-induced, luminescence | inhibition, % at 10 µM | actives 45% (n = 2,100);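 active means mean of three repeat readings of reporter signal inhibition above a set limit, cut at about 70% in these data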
Numbers stand for hits.

Results for Cc1nnc(SCC(=O)N2CCN(c3cccc(Cl)c3)CC2)n1C1CC1 ?
TLR9-MyD88 block: inactive; UPR XBP1 act: inactive; CHOP UPR activ: inactive; NOD2-RIPK2 inh: inactive

Results for O=C(Nc1cc(C(F)(F)F)ccc1N1CCCCC1)C1=COCCO1 ?
TLR9-MyD88 block: inactive; NOD2-RIPK2 inh: inactive

What do the screens show for `CCc1nc(SCC(=O)Nc2nccs2)c2oc3ccccc3c2n1`?
TLR9-MyD88 block: inactive; UPR XBP1 act: inactive; CHOP UPR activ: inactive; CHOP inhibitor: 101.8; TLR4 MyD88 comp: inactive; NOD2-RIPK2 inh: inactive; CHOP confirm: inactive

How did CCCCn1c(SCc2nc(N)nc(N3CCCCC3)n2)nc2c1c(=O)n(C)c(=O)n2C do in these assays?
TLR9-MyD88 block: inactive; UPR XBP1 act: inactive; CHOP UPR activ: inactive; CHOP inhibitor: 98.0; TLR4 MyD88 comp: inactive; NOD2-RIPK2 inh: inactive; CHOP confirm: inactive

Results for C=CCn1c(SCC(=O)NC(=O)NCc2ccco2)nc2sc(C)c(C)c2c1=O ?
TLR9-MyD88 block: inactive; UPR XBP1 act: inactive; CHOP UPR activ: inactive; CHOP inhibitor: 104; TLR4 MyD88 comp: inactive; NOD2-RIPK2 inh: inactive; CHOP confirm: inactive

What do the screens show for `CCCCn1c(SCC(=O)Nc2nnc(C(C)C)s2)nc2c1c(=O)n(C)c(=O)n2C`?
TLR9-MyD88 block: inactive; UPR XBP1 act: inactive; CHOP UPR activ: inactive; CHOP inhibitor: inactive; TLR4 MyD88 comp: inactive; NOD2-RIPK2 inh: inactive

What do the screens show for `c1ccc2c(c1)CN1C(=N2)COc2ccccc2C1c1nc2ccccc2[nH]1` (configuration not stated)?
NOD2-RIPK2 inh: inactive

How did Cc1ccc(Sc2ccc(/C=N/O)cc2[N+](=O)[O-])cc1 do in these assays?
TLR9-MyD88 block: inactive; UPR XBP1 act: inactive; CHOP UPR activ: inactive; CHOP inhibitor: 101.4; TLR4 MyD88 comp: inactive; NOD2-RIPK2 inh: inactive; CHOP confirm: inactive

What do the screens show for `CC1(c2ccccc2)CC(C)(C)n2c(O)c(C3=NC(=S)NC3=O)c3cccc1c32` (configuration not stated)?
TLR9-MyD88 block: inactive; UPR XBP1 act: inactive; CHOP UPR activ: inactive; CHOP inhibitor: 104; NOD2-RIPK2 inh: inactive; CHOP confirm: 109

How did Cc1ccccc1-c1noc(-c2ccc(O)cc2)n1 do in these assays?
TLR9-MyD88 block: inactive; UPR XBP1 act: inactive; CHOP UPR activ: inactive; CHOP inhibitor: 105; TLR4 MyD88 comp: inactive; NOD2-RIPK2 inh: inactive; CHOP confirm: inactive

Results for Cc1cc(NCCCN)nc(-c2ccccc2O)n1 ?
TLR9-MyD88 block: inactive; UPR XBP1 act: inactive; CHOP UPR activ: inactive; CHOP inhibitor: 101.3; TLR4 MyD88 comp: inactive; NOD2-RIPK2 inh: inactive; CHOP confirm: inactive

What do the screens show for `Cc1cc(NC(=O)CSc2nnnn2C2CCCC2)no1`?
TLR9-MyD88 block: inactive; UPR XBP1 act: inactive; CHOP UPR activ: inactive; CHOP inhibitor: inactive; TLR4 MyD88 comp: inactive; NOD2-RIPK2 inh: inactive

What do the screens show for `O=C(NCc1nnnn1-c1ccc(F)cc1)c1ccc(S(=O)(=O)N2CCOCC2)cc1`?
TLR9-MyD88 block: inactive; NOD2-RIPK2 inh: inactive

Results for Cc1nn(C2CCS(=O)(=O)C2)c2nc(C3CC3)cc(C(=O)Nc3cccc(C#N)c3)c12 (configuration not stated) ?
TLR9-MyD88 block: inactive; UPR XBP1 act: inactive; CHOP UPR activ: inactive; NOD2-RIPK2 inh: inactive

What do the screens show for `CCC(C)c1ccc(NC(=S)NCc2ccccc2OC)cc1` (configuration not stated)?
TLR9-MyD88 block: inactive; CHOP inhibitor: 97; TLR4 MyD88 comp: inactive; NOD2-RIPK2 inh: inactive; CHOP confirm: inactive

What do the screens show for `N#Cc1nccnc1S(=O)(=O)c1cccs1`?
UPR XBP1 act: inactive; CHOP UPR activ: inactive; CHOP inhibitor: 107.1; CHOP confirm: 104.6

Results for CCCc1ccc(O)c(N=Cc2cc(Br)cc(OCC)c2O)c1 ?
TLR9-MyD88 block: inactive; UPR XBP1 act: inactive; CHOP UPR activ: inactive; CHOP inhibitor: 97.2; TLR4 MyD88 comp: inactive; NOD2-RIPK2 inh: inactive; CHOP confirm: 109.7

How did CCCCOP(=O)(OCCCC)C1(NS(=O)(=O)c2ccccc2)C=CC(=O)c2ccccc21 (configuration not stated) do in these assays?
TLR9-MyD88 block: inactive; UPR XBP1 act: inactive; CHOP UPR activ: inactive; CHOP inhibitor: 96; TLR4 MyD88 comp: inactive; NOD2-RIPK2 inh: inactive; CHOP confirm: inactive

What do the screens show for `Fc1c(F)c(C(F)(F)F)c(F)c(F)c1N/N=C\c1cccs1`?
TLR9-MyD88 block: inactive; UPR XBP1 act: inactive; CHOP UPR activ: inactive; CHOP inhibitor: 101; TLR4 MyD88 comp: inactive; NOD2-RIPK2 inh: inactive; CHOP confirm: 89

What do the screens show for `O=C(Nc1ccc2nn(-c3ccccc3)nc2c1)c1ccc2c(c1)OCCO2`?
TLR9-MyD88 block: inactive; UPR XBP1 act: inactive; CHOP UPR activ: inactive; CHOP inhibitor: inactive; TLR4 MyD88 comp: inactive; NOD2-RIPK2 inh: inactive

How did NCCOc1ccc(C2CCCCC2)cc1 do in these assays?
TLR9-MyD88 block: inactive; UPR XBP1 act: inactive; CHOP UPR activ: inactive; CHOP inhibitor: inactive; TLR4 MyD88 comp: inactive; NOD2-RIPK2 inh: inactive

How did CCC1CCCCN1S(=O)(=O)c1ccc(C(=O)Nc2nnc(-c3ccccc3Cl)o2)cc1 (configuration not stated) do in these assays?
TLR9-MyD88 block: inactive; UPR XBP1 act: inactive; CHOP UPR activ: inactive; CHOP inhibitor: 107; TLR4 MyD88 comp: inactive; NOD2-RIPK2 inh: inactive; CHOP confirm: 102

Results for CCCOc1ccc(CNC(=S)N/N=C/c2ccc([N+](=O)[O-])cc2)cc1 ?
TLR9-MyD88 block: inactive; UPR XBP1 act: inactive; CHOP UPR activ: inactive; CHOP inhibitor: inactive; TLR4 MyD88 comp: inactive; NOD2-RIPK2 inh: inactive

What do the screens show for `CC(C)n1nnnc1C1c2ccccc2C(=O)N1Cc1ccc(F)cc1` (configuration not stated)?
NOD2-RIPK2 inh: inactive

What do the screens show for `c1ccc2c(c1)ncn2-c1ccc(-c2ccnc(-c3ccncc3)n2)cc1`?
TLR9-MyD88 block: inactive; UPR XBP1 act: inactive; CHOP UPR activ: inactive; CHOP inhibitor: 99; TLR4 MyD88 comp: inactive; NOD2-RIPK2 inh: inactive; CHOP confirm: inactive

What do the screens show for `O=C(NCc1cccc(C(F)(F)F)c1)c1ccc2nc([C@H]3C[C@H](O)[C@@H](CO)O3)[nH]c2c1`?
NOD2-RIPK2 inh: inactive

Screening results: PubChem, several laboratories
